# Results reported in ChEMBL document CHEMBL1828529, “Novel human mPGES-1 inhibitors identified through structure-based virtual screening” (Bioorg Med Chem, 2011).
# Biological target: T1, Prostaglandin E synthase (Homo sapiens) (UniProt O14684)
# T1 sequence (whole entry): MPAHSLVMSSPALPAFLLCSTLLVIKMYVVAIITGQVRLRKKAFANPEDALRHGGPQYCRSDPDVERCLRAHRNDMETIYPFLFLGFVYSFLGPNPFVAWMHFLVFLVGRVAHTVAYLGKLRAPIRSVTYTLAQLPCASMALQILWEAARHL
# Experiment: Inhibition of human recombinant microsomal PGES-1 expressed in freestyle 293-f cells assessed as conversion of PGH2 to PGE2 at 10 uM after 15 mins by enzyme immunoassay
# Format: cell-based
# How it was run: (§1)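 Reaction in 0.2 M sodium phosphate pH 7.2 stock with 0.1 M GSH stock. Enzyme and inhibitor preincubated 15 min at room temperature, then started with cold PGH2 (1 μM final) on ice. Stopped after 30 s with SnCl2 in ethanol. PGE2 measured by enzyme immunoassay against an enzyme-free blank.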
row,SMILES,inhibition [%]
1,CC1CCc2c(sc3ncnc(SC(C)C(=O)O)c23)C1 (centres undefined),16
2,CC(=O)NC(Cc1ccc(C)cc1)C(=O)NC(Cc1ccc(F)cc1)C(=O)N1CCC(OCc2ccccc2)CC1CCCNC(=N)N (centres undefined),31
3,CCOC(=O)Cn1c(=O)c2c(nc3n2CCCN3c2ccc(OCC)cc2)n(C)c1=O,39
4,CCN1C(=O)C2Cc3c([nH]c4ccccc34)C(c3ccc(Cl)cc3)N2C1=O (centres undefined),10
5,COCCN(c1ccc(/C=C2\S/C(=N\c3ccccc3)N(C(C)C(=O)O)C2=O)cc1)c1ccccc1OC (centres undefined),83
6,O=C(O)CSc1nc2sc3c(c2c(=O)n1Cc1ccccc1)CCCCC3,20
7,O=[N+]([O-])C(/C=C(\Cl)[N+](=O)[O-])=C(N1CCCCC1)N1CCCCC1,15
8,Cc1c(C(=O)O)ccc2c1NC(c1ccc(OCC#N)cc1)C1CC=CC21 (centres undefined),39
9,N#CCC(=O)N/N=C(\c1nc2ccc(Cl)cc2nc1O)C(O)c1ccc(Cl)cc1 (centres undefined),50
10,O=[N+]([O-])c1cc2c(c([N+](=O)[O-])c1)Nc1ccccc1N=C2c1ccc(Cl)cc1,26
11,CC1(C)C(c2ccc(Cl)cc2)N(O)C2(CCCCC2=O)N1O (centres undefined),43

# Biological target: T2, Prostaglandin E synthase (Homo sapiens, UniProt O14684)
# T2 sequence (O14684 whole entry): T1 sequence (whole entry)
# Experiment: Inhibition of microsomal PGES
# How it was run: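 Compound was preincubated with enzyme for 15 min at room temperature. PGH2 (1 μM final) was added on ice, and the reaction was stopped after 30 s with SnCl2. PGE2 was measured by EIA against an enzyme-free blank.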
row,SMILES,IC50 [µM]
1,CC1=C(CC(=O)O)c2cc(F)ccc2/C1=C\c1ccc([S+](C)[O-])cc1 (centres undefined),80
2,CS(=O)(=O)Nc1ccc([N+](=O)[O-])cc1OC1CCCCC1 [NS-398],20

# Biological target: T2, Prostaglandin E synthase
# Experiment: Inhibition of human recombinant microsomal PGES-1 expressed in freestyle 293-f cells assessed as conversion of PGH2 to PGE2 after 15 mins by enzyme immunoassay
# Format: cell-based
# How it was run: as §1
row,SMILES,IC50 [µM]
1,COCCN(c1ccc(/C=C2\S/C(=N\c3ccccc3)N(C(C)C(=O)O)C2=O)cc1)c1ccccc1OC (centres undefined),3.5
